STAT1 blocker: STAT1 signaling inhibition; inhibition, % at 5.5 µM; 200,000 tested, 0.35% active; NIH 3T3 STAT1-luciferase reporter, IFN-gamma, luminescence; AID 920;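 active means inhibition above a set limit, the mean inhibition across all tested compounds plus 3 SD, cut at about 34% in these data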;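 further: 0% = IFN-gamma with DMSO and 100% = IFN-gamma with 300 µM nifuroxazide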
STAT3 act-1: STAT3 signaling activation. U3A cells, IL-6 STAT3-luciferase reporter, luminescence; 100% = signal with IL-6 EC80 alone. 190,000 tested, 0.91% active. activation (% of control), % at 5.6 µM;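 active means activation above the screen-wide mean of compound activation plus 3 SD, cut at about 130% in these data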;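 further: 0% = background luminescence of wells with medium and substrate only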
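Material: STAT3-luciferase reporter U3A cells. Controls: IL-6-treated wells, 100% activation. Read-out: % activation versus median of IL-6-stimulated wells. Probe or stimulus: IL-6 stimulus at 33 ng/mL final. Timing: compound 1 h, then IL-6 6 h at 37 °C. Signal: reporter luminescence signal.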
NF-kB expr up: compounds increasing NF-kB expression in human neuronal cells. NF-kB reporter expression; hits give high values. fold change at 12.5 µM. 190,000 tested, 1.6% active. AID 1239; in the data active means fold change above about 3.3
STAT3 blocker: reduces IL-6 driven STAT3 reporter signal. U3A cells, IL-6 STAT3-luciferase reporter, luminescence; host cell line lacks STAT1. inhibition, % at 5.5 µM. 190,000 tested, 0.89% active;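 active means inhibition above the mean inhibition across all screened compounds plus 3 SD, cut at about 44% in these data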;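 further: 0% = DMSO only wells and 100% = 100 µM nifuroxazide control wells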
APP 5'UTR act: activates APP 5'UTR luciferase reporter. SH-SY5Y APP 5'UTR luciferase reporter, luminescence; zero percent = DMSO vehicle wells. 190,000 tested, 1% active. activation, % at 2 µM;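 active means activation above a set limit, based on mean plus 3 SD of controls, cut at about 140% in these data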
STAT1 act-1: increases IFN-gamma driven STAT1 reporter signal | NIH 3T3 STAT1-luciferase reporter, luminescence; 100% = IFN-gamma alone, no compound | activation (% of control), % at 5.5 µM | 200,000 tested, 2.6% active;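 active means activation above the screen-wide mean activation plus 3 SD, cut at about 130% in these data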;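 further: raw ratio to IFN-gamma control signal so 100% means no change and 0% no light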
STAT3 act-2: STAT3 activation, confirmation assay; AID 1267; shares compounds with STAT3 act-1; potentiation (% of control), % at 5.7 µM; 1,200 tested, 64% active; U3A STAT3-luciferase reporter, IL-6 potentiation, luminescence; U3A cells lack STAT1; 100 means same as IL-6 alone;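 active means percent activation of the STAT3 luciferase reporter above a set limit taken from the earlier primary screen, cut at about 130% in these data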;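 further: 0% = background signal of medium plus substrate and 100% = median of IL-6 with DMSO wells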
NFkB act 2: counter-screen for STAT3 activators: NF-kappaB activation | shares compounds with STAT3 act-1 | activation (% of control), % at 5.7 µM | human cells, NF-kappaB reporter activation | 1,200 tested, 11% active | AID 1309; in the data active means activation above about 120%;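 further: reporter induced by TNF-alpha stimulation; 100% = median of stimulated DMSO wells and 0% = no signal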
STAT1 act-2: counter-screen for STAT3 activators: STAT1 activation | shares compounds with STAT3 act-1 | NIH 3T3 STAT1-luciferase reporter, IFN-gamma, luminescence | activation (% of control), % at 5.7 µM | 1,200 tested, 13% active | AID 1318;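 active means activation above the solvent-only control well mean plus 3 SD, set per screening run, cut at about 120% in these data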;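 further: 100% = IFN-gamma with DMSO median signal so 100% means no change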
* marks the source's active call; other numbers are inactive results; / = no result given. A selection: hits, their analogues and other compounds. The true share with any hit is near 5.1%.

SMILES | STAT1 blocker | STAT3 act-1 | NF-kB expr up | STAT3 blocker | APP 5'UTR act | STAT1 act-1 | STAT3 act-2 | NFkB act 2 | STAT1 act-2
COc1ccc(-c2csc(NC(=O)CSc3nc(SC)ns3)n2)cc1 | -14 | 137* | 1.6 | -47 | 23 | 113 | 140* | 99 | 114
CNc1ccccc1C(C)(C)c1cc(-c2cccc(Br)c2)no1 | 30 | 96 | 0.62 | 9 | -11 | 72 | / | / | /
Clc1ncccc1-c1nnn(-c2ccccc2Br)n1 | -21 | / | 1.7 | / | 6 | 121 | / | / | /
Cc1ccc(S(=O)(=O)/N=C2/C=C(Sc3ncn[nH]3)C(=O)c3ccccc32)cc1 | 15 | 141* | 0.83 | -52 | -64 | 87 | 132 | 107 | 83
Cc1ccc(NC(=O)c2cnc(N3CCN(c4ccccn4)CC3)c3ccccc23)c(Br)c1 | 8 | 143* | 0.48 | -52 | -3 | 91 | 126 | 113 | 109
COc1cc(OC)c(-c2nc3ccccc3s2)cc1OC | -9 | 149* | 0.98 | -51 | 26 | 106 | 154* | 104 | 114
Cc1cccc(NC(=S)NCCc2ccccc2)n1 | 2 | 92 | / | 15 | -2 | 99 | / | / | /
COc1ccccc1CNC(=O)/C=C/c1ccc(Br)o1 | 1 | 102 | 1.1 | 6 | 3 | 97 | / | / | /
CCOC(=O)N1CCN(C(=O)c2ccc3nc4ccsc4c(=O)n3c2)CC1 | -3 | 137* | 1 | -45 | 11 | 104 | 134* | 100 | 100
COC(=O)c1cnn(-c2nc3c(C)cccc3s2)c1C | -1 | 140* | 2 | -40 | 1 | 101 | 134* | 108 | 116
CCOC(=O)c1cc2c(ccn2-c2ccc(F)cc2)n1CC(=O)NC(C)(C)C | -3 | 93 | 1.1 | 15 | 3 | 100 | / | / | /
CCS(=O)(=O)Nc1c(C(=O)O)[nH]c2ccccc12 | 7 | 164* | 1.3 | -71 | 17 | 94 | 169* | 102 | 97
O=C1/C(=C\c2ccco2)SC(=S)N1Cc1ccccc1 | 7 | 168* | 1.1 | -66 | 10 | 94 | 157* | 100 | 98
Cc1cc(C(=O)COC(=O)CCc2nc3ccccc3s2)c(C)n1C | -1 | 99 | 0.97 | 6 | 9 | 101 | / | / | /
C=CC[C@@H]1C=C[C@H](O/N=C/c2ccc(C(=O)N3[C@H](c4ccc(C)cc4)[C@@H](C)CC[C@H]3C(=O)OC)cc2)[C@@H](CO)O1 | -10 | 110 | 0.94 | -15 | 5 | 109 | / | / | /
COc1cc(NS(=O)(=O)c2ccc(N/C=C(\C=O)c3nc4ccccc4o3)cc2)nc(OC)n1 | 7 | 147* | 1 | -54 | 4 | 93 | 136* | 104 | 95
Cn1c(SCC(=O)Nc2ccc3cn[nH]c3c2)nnc1-c1cccs1 | -1 | 162* | 1 | -70 | -17 | 99 | 149* | 106 | 99
CCS(=O)(=O)Nc1ccc(C2=NN(S(C)(=O)=O)C(c3cccs3)C2)cc1 (stereo not drawn) | -15 | 137* | 1.5 | -44 | 4 | 113 | 125 | 101 | 102
CN1CCC(NC(=S)Nc2cccc([N+](=O)[O-])c2)CC1 | -6 | 102 | 1.1 | 5 | 0 | 104 | / | / | /
O=C(CCSc1ccc(Cl)cc1)NC1CCCCC1 | -6 | 107 | 1.3 | 3 | 17 | 106 | / | / | /
CCOC(=O)c1cccnc1SCc1cc(=O)n2ccccc2n1 | 2 | 138* | 1.1 | -40 | -7 | 98 | 129 | 103 | 96
O=C(CSc1nc(-c2ccc(F)cc2)cs1)N1CCc2ccccc21 | -4 | 82 | 1.3 | 23 | -9 | 104 | / | / | /
